Bioassay records as filed in PubChem BioAssay.
RanGTP-Impb inh = disruptors of Ran-importin-beta complex formation – biochemical, FRET, CFP-Ran, YFP-importin-beta, homogeneous, primary screen | cell-free CFP-Ran/YFP-importin-beta FRET ratio | inhibition, % (no concentration beside the values) | 300,000 compounds, 1.1% hits;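 active = more than half of the replicate wells show a fall in the fluorescence ratio signal beyond about 16%, limit read from the data, passing the limit was not always enough; inconclusive = exactly half of the replicate wells pass the set limit; inactive = fewer than half of replicates pass the limit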;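 note: 0% = DMSO wells and 100% = Ran loaded with GDP instead of GTP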
Runt-SMMHC FRET = blocks binding of human RUNX1 Runt domain to CBFb-SMMHC; Q01196+Q13951; Cerulean-Runt/Venus-CBFb-SMMHC FRET ratio 530/480, 1 h; inhibition, % at 20 µM; 220,000 compounds, 0.74% hits; AID 1434;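 active = mean inhibition across duplicate retests at 20 µM reaching about 50%, limit read from the data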;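 note: 0% = DMSO wells and 100% = wells with excess untagged CBFb-SMMHC; inhibitors lower the FRET ratio by blocking Runt binding to CBFb-SMMHC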
Target sequence (Q01196 whole entry, looked up, the tested form may be a part): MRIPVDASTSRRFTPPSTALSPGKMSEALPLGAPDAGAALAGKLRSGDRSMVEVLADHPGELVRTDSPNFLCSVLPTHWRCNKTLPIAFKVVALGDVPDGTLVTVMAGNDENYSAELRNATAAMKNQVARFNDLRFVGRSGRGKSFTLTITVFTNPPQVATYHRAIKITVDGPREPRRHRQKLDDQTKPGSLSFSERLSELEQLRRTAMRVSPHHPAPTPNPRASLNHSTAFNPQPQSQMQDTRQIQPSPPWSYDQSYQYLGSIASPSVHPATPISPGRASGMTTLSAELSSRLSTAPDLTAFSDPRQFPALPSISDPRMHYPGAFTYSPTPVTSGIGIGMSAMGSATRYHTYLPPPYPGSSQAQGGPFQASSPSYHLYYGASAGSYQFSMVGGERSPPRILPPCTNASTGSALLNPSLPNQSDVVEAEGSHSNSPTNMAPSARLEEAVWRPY
Target sequence (Q13951 whole entry, looked up, the tested form may be a part): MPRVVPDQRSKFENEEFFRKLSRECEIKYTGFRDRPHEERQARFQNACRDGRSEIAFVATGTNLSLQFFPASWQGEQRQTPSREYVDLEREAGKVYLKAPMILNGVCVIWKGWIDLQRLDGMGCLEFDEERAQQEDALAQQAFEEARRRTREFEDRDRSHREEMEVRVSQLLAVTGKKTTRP
VIM-2 inh = inhibitors of Pseudomonas aeruginosa VIM-2 metallo-beta-lactamase | 290,000 compounds, 0.89% hits | inhibition, % at 5.6 µM | purified VIM-2, nitrocefin hydrolysis, epi-absorbance fluorescence;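 active = inhibition above the mean of all tested compounds plus 3 SD, cutoff set per screening run, cut at about 7.5% in these data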;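 note: red hydrolysis product quenches plate fluorescence so inhibitors raise well fluorescence; 0% = enzyme with DMSO and 100% = DMSO without enzyme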
IMP-1 inhibitor = inhibitors of Pseudomonas aeruginosa IMP-1 metallo-beta-lactamase. inhibition, % at 5.6 µM. 290,000 compounds, 0.45% hits. purified IMP-1, nitrocefin hydrolysis, epi-absorbance fluorescence;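 active = inhibition above the mean plus 3 SD of all compounds in the same screening run, cut at about 4.5% in these data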;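 note: 0% = IMP-1 with DMSO and 100% = DMSO wells lacking enzyme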
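Assay system: purified recombinant IMP-1 beta-lactamase. Input: IMP-1 0.2 nM before substrate addition. Buffer or medium: Zinc- and detergent-supplemented HEPES buffer, pH 7.1. Schedule: 25 °C, 15 min preincubation, 25 min reaction. Signal: Epi-absorbance fluorescence, 480 nm excitation, 530 nm emission. Evaluation: percent inhibition from optical density relative to buffer-blank wells.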
Runt-CBFb FRET = Runt domain-CBFb interaction inhibition | Q01196+Q13951 | Cerulean-Runt/Venus-CBFb FRET ratio 530/480, 1 h | inhibition, % at 20 µM | 220,000 compounds, 0.46% hits | AID 1496;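 active = inhibition over about 50% at 20 µM in the single-dose screen, limit read from the data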;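 note: 0% = DMSO wells and 100% = excess unlabeled CBFb competitor control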
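Assay system: Cerulean-tagged RUNX1 Runt domain (FRET donor) fusion protein / Amount: 100 nM each of Venus-CBFb and Cerulean-Runt domain / Medium: Tris buffer pH 7.5 with salts and BSA / Also added: Venus-CBFb 100 nM / Schedule: 1 h complex formation plus 1 h compound treatment, room temperature / Signal: FRET fluorescence / Read-out: loss of energy transfer signal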
Numbers without * were called inactive; ? = inconclusive; . = no result shown. Sampled rows, rich in hits. Any-hit rate of the full collection: about 2.6%.

SMILES	RanGTP-Impb inh	Runt-SMMHC FRET	VIM-2 inh	IMP-1 inhibitor	Runt-CBFb FRET
CC(=O)Oc1c(I)cc(I)cc1C(=O)Nc1ccc(Cl)cc1	2	.	-2	-3	.
O=C(/C=C/c1c[nH]c2ccccc12)c1cccc2ccccc12	17*	8	-1	-3	20
Nc1c(C(=O)NC2CCCC2)c2nc3ccccc3nc2n1N	39*	46	-2	-2	14
C=CCn1c(SCC(=O)N(C)C)nc2sc3c(c2c1=O)CCC3	6	.	8.4*	-1	.
CCc1ccc(-c2cc3c(=O)n(CC(=O)NCCCN4CCN(C)CC4)ncn3n2)cc1	3	.	3	0	.
CC(C)(C)OC(=O)NCC(=O)Oc1cc2oc(=O)cc(-c3ccccc3)c2cc1Cl	0	81*	2	-3	3
Cc1ccc(N=c2c([N+](=O)[O-])nn(-c3ccc(Cl)cc3)n2O)cc1C	1	-5	-2	12*	2
CCCc1nnc(NC(=O)CCC(=O)NC2CCCCCC2)s1	2	.	-1	-1	.
CNC(C)C#Cc1ccc2c(=O)c3cc(C)c(C)cc3oc2c1 (stereo not drawn)	-2	.	.	.	.
O=C(Cc1cccc(C(F)(F)F)c1)OCN1C(=O)c2ccccc2C1=O	-2	.	-3	-6	.
Nc1c(C(=O)Nc2cccc(F)c2)nnn1-c1ccc2c(c1)OCCO2	-1	.	4	18*	.
CCCCNC(=O)c1cc2c(=O)n3cccc(C)c3nc2n(Cc2ccccc2)c1=N	188*	62*	-2	-3	12
CCc1nnc(NC(=O)C(C)Sc2ccccc2)s1 (stereo not drawn)	25*	0	-4	-4	0
Cc1nnc(-c2ccccc2)nc1N1CCOCC1	-2	0	0	-2	-2
N#CC1(C#N)C(C(N)=O)C1c1ccccc1 (stereo not drawn)	?	-10	-2	-1	-1
CCOC(=O)c1c(C)[nH]c(C)c1S(=O)(=O)N1CCN(c2ccc(F)cc2)CC1	?	.	1	-1	.
COc1ccc(N(C(=O)c2cccnc2)S(=O)(=O)c2ccc(Cl)cc2)cc1	-1	.	-4	-6	.
COCCNC(=O)c1cn(C)c(=O)c2cc(OC)c(OC)cc12	0	4	2	-3	-2
Oc1ccc(-c2n[nH]c(=S)n2Cc2ccccc2)cc1	-4	4	11*	-2	11
O=C(O)CCC(=O)c1ccc2ccc3cccc4ccc1c2c34	5	69*	2	-2	28
CC(=O)c1c(N2CCN(c3cccc(Cl)c3)CC2)nc(=S)n(-c2ccccc2)c1C	46*	8	-1	-3	6
Cc1cc(NC(=O)C(C)SCC(=O)Nc2ccccc2C(C)(C)C)no1 (stereo not drawn)	-1	.	.	.	.
CCOC(=O)c1cc2c(=O)n3ccccc3nc2n(CCCOC)c1=NC(=O)C(C)(C)C	0	-21	6	1	56*
COc1cc2cc(CN(CCCN3CCOCC3)C(=O)Nc3ccc(F)cc3)c(=O)[nH]c2cc1OC	?	-8	8.8*	0	-5
CCOc1ccc2nc(Nc3nc(CSc4nnnn4-c4ccccc4)cc(=O)[nH]3)nc(C)c2c1	-2	1	1	-1	-6
SMILES	RanGTP-Impb inh	Runt-SMMHC FRET	VIM-2 inh	IMP-1 inhibitor	Runt-CBFb FRET
Cc1cc(=O)oc2c(C)c(OC(C)C(=O)NCC(O)c3ccccc3)ccc12 (stereo not drawn)	1	.	4	0	.
COC(=O)C1=C2c3[nH]c4ccccc4c3CCN2C(=O)CC1	3	.	.	.	.
CC(OC(=O)Cn1cnc2c1c(=O)n(C)c(=O)n2C)C(=O)N(C)c1ccccc1 (stereo not drawn)	6	.	.	.	.
O=C(O)CCCC(=O)N1CCN(c2nc(-c3ccccc3)c3ccccc3n2)CC1	20*	14	2	-4	14
C/C(CC(=O)Nc1ccc(F)cc1F)=N\NC(=O)C(=O)N1CCCCC1	-1	.	-5	-1	.
Cc1cccc(C)c1NC(=O)c1cnccn1	2	.	-2	-5	.
CCSc1nc(N2CCOCC2)c2c(c1C#N)CC(C)(C)N(C)C2	-3	91*	-2	-2	95*
CCn1nc(NC(=O)c2ccncc2)c2cc3ccccc3nc21	3	7	2	-2	6
O=C(c1ccccc1Cl)N1CCN(c2ncccn2)CC1	0	.	.	.	.
CCOC(=O)N1CC=C2C(C#N)=C(N)C(C#N)(C#N)[C@H](c3ccc(OC(C)C)c(OCC)c3)[C@H]2C1	2	2	0	-4	-3
Cn1c(-c2ccc(Br)o2)nc2cc(Br)ccc21	.	9	8.0*	-1	9
Nc1ccccc1SC1CC(=O)N(c2ccccc2Cl)C1=O (stereo not drawn)	6	-4	1	0	0
Fc1ccc(-c2n[nH]c(=S)n2Cc2ccccc2)cc1	-4	.	3	-3	.
COc1cc(/C=C2\SC(=S)N(C(C(=O)O)c3ccccc3)C2=O)ccc1O (stereo not drawn)	-18	-162	7	-5	-52
COC(=O)c1cc(N=CC2=C(O)CC(C)(C)CC2=O)cc(C(=O)OC)c1	-3	7	-7	-3	-1
COCCn1c(=N)c(C(=O)NCCc2ccccc2)cc2c(=O)n3cccc(C)c3nc21	192*	.	-3	-2	.
COc1ccc2nc3cc(Cl)ccc3c(Nc3cc(C(C)C)c(O)cc3C)c2c1	115*	50*	-2	-1	77*
CCN(CC)c1ccc2cc(S(=O)(=O)c3ccc(Cl)cc3)c(=O)oc2c1	128*	81*	0	-1	6
CC(=O)c1c(N2CCN(C)CC2)nc(=S)n(Cc2ccccc2)c1C	?	83*	-1	-2	62*
CCC(C)NC(=O)Cc1c(C)c2cc3c(cc2oc1=O)OC(C)(C)CC3 (stereo not drawn)	?	.	1	0	.
CSc1ncc(C(=O)Nc2ccccc2)cn1	-3	.	-3	-3	.
CC(c1ccco1)N(C(=O)c1cccc(S(=O)(=O)N(C)C)c1)c1ccccn1 (stereo not drawn)	2	.	1	0	.
COCCn1c(N)c(C(=O)NCC2CCCO2)c2nc3ccccc3nc21 (stereo not drawn)	94*	79*	0	-4	70*
O=C(O)CCC(=O)c1cccc2ccccc12	0	4	-3	-3	-1
Cc1ccc(N=Cc2sc(O)c3ccccc23)c(C)c1	-1	-83	4	28*	5
CN1CCN(c2nc3ccccn3c(=O)c2/C=C(\C#N)S(=O)(=O)c2ccc(Cl)cc2)CC1	97*	5	-4	-2	0
